Each structure is given as a SMILES string. In all, about 330,000 compounds went through this assay and about 2,000 (0.61%) were called active.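 Rule for the calls: active = inhibition above that plate's mean sample inhibition plus 3 SD (cut at about 26% in these data); inactive = the rest.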 The entries come from a sample that favours actives as a whole.

This experiment in a line: ATP-evoked calcium signal inhibitors, parental CHO, primary screen, counter-screen for OX1R antagonist project, cell-based, fluorescence, Fluo-8 calcium dye (AID 463079).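 Note: 0% = ATP-challenged DMSO wells and 100% = DMSO wells without ATP.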 Conditions: parental CHO-K1, ATP-induced calcium, Fluo-8 fluorescence; at 5.6 µM; stronger effect = higher value. A digest of the protocol: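 Test system: untransfected parental CHO cell line; also added: ATP stimulus; dosing: 5.6 µM, single dose; signal: calcium-sensitive Fluo-8 fluorescence; measure: percent inhibition of ATP-evoked calcium rise, normalized to controls; benchmarks: low control ATP plus DMSO, high control DMSO only; replication: one well per compound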
In general terms: Counterscreens check selectivity or assay interference.
A word on the inhibition: it is the drop in the measured response relative to a control, in per cent. `CCc1ccc(CN(C)C(=O)CCc2nnc(-c3ccc(-c4ccccc4)cc3)o2)nc1`: the inhibition was 2.52% (inactive). For the compound `COc1cccc(CC(=O)OCC(=O)NCc2ccc3c(c2)OCO3)c1`, the inhibition was -4.2% (inactive). Regarding `O=S(=O)(NC1CC2CCC1C2)c1ccc(Cl)cc1` (centres undefined), the inhibition is -7.07% (inactive). Turning to `CCOC(=O)N1CCN(C(=O)CSc2nc(=O)n3cccc(C)c3n2)CC1`, the inhibition was -15.5% (inactive). The figure for `Cc1ccc(C)c(Cn2nnc3c(=O)[nH]c(C(=O)Nc4ccc(F)cc4)nc32)c1` is -8.13% (inactive); for `CC(c1ccccn1)N(C)C(=O)c1ccc2nc(Cc3cccc(Cl)c3)oc2c1` (centres undefined) it is -18.4% (inactive); for `CC[n+]1cc(C)ccc1/C=C/c1ccc(N(C)C)cc1` it is 51.9% (active).

Consider `C/C(=N\NC(=O)c1ccc(CSc2nc(C)cc(C)n2)cc1)C1CCCCC1`, for which the inhibition is -15.5% (inactive). The figure for `CN(CC(=O)Nc1cccc(F)c1)CC(=O)Nc1cccc([N+](=O)[O-])c1` is -2.05% (inactive); for `COc1cc(SC#N)ccc1N=Cc1c(C)[nH]n(-c2ccc(C)cc2)c1=O` it is 96.8% (active); for `COCC(=O)Nc1cc(C(=O)OC)cc(C(=O)OC)c1` it is -1.27% (inactive).

Regarding `Cc1ccc(N2CCN(S(=O)(=O)N(C)C)CC2)cc1Cl`, the inhibition was -18.3% (inactive).

On to `COc1ccccc1C(=O)C(O)c1ccccc1OC` (centres undefined), for which the inhibition is -2.08% (inactive). The figure for `COc1cc(OC)cc(C(=O)Nc2ccc(S(=O)(=O)Nc3cc(C)on3)cc2)c1` is -3.8% (inactive); for `CSc1nccc(NC(=O)c2ccc(C(C)(C)C)cc2)n1` it is 33.6% (active).

Consider `Cc1cccc(C)c1NC(=O)CNC(=O)c1c(C)nn(-c2ccccc2)c1C`, for which the inhibition was 9.7% (inactive). The figure for `O=Cc1c(Cl)cccc1Cl` is -9.8% (inactive). The figure for `Cc1ccc(S(=O)(=O)Nc2nc(C)cc(-n3nc(C)cc3C)n2)cc1` is 2.29% (inactive). The figure for `CN(C(=O)CC1C(=O)NCCN1Cc1ccc(F)cc1Cl)C1CCCCC1` (centres undefined) is -17.1% (inactive); for `C/C(=N\NC(=O)CNC(=O)C(c1ccccc1)c1ccccc1)c1ccc(C)cc1` it is 30.7% (active).

On to `CC(C)Cc1nnc(NC(=O)CCNC(=O)c2ccccc2Cl)s1`, for which the inhibition was -7.69% (inactive). The figure for `CC[C@]12c3[nH]c4cc(CCC(=O)N(C)C)ccc4c3CCN1C(=O)[C@@H](CC(=O)NCc1ccco1)C[C@@H]2C(=O)N1CCN(C(=O)c2ccco2)CC1` is -6.08% (inactive); for `O=C(CNC(=O)c1ccc(Br)o1)NCC1CCCO1` (centres undefined) it is 4.99% (inactive). Under `O=C(Cc1c(F)cccc1Cl)Nc1ncc([N+](=O)[O-])s1` stands 3.65% (inactive); under `COc1cc(OC)c(N2CC(C(=O)Nc3cc(Cl)ccc3N3CCOCC3)CC2=O)cc1Cl` (centres undefined), -16.6% (inactive). Under `CCN(Cc1ccncc1)C(=O)c1cccc(S(=O)(=O)N2CCOCC2)c1` stands -16.1% (inactive); under `CC1=C/C(=N\OS(=O)(=O)c2ccccc2)C=CC1=O`, 46% (active); under `CC(C)c1nnc(NC(=O)COC(=O)/C=C/c2ccc([N+](=O)[O-])cc2)s1`, -9.22% (inactive).

Turning to `CC(=O)c1c(C)[nH]c(C(=O)OCC(=O)Nc2c(C)cccc2C)c1C`, the inhibition is -7.2% (inactive).

`O=c1c2ccccc2nc2n1C(CSc1ccc(F)cc1)CN2` (centres undefined): the inhibition was -3.49% (inactive). The figure for `C=CCOc1cccc(C2C(C(=O)c3ccc(C)o3)=C(O)C(=O)N2c2nnc(C)s2)c1` (centres undefined) is 35.4% (active); for `CCc1ccccc1NC(=O)c1ccc2snnc2c1` it is -1.87% (inactive). Under `Cc1cc(C)cc(Oc2nc3c(C)cccn3c(=O)c2/C=C(\C#N)C(=O)NC2CCS(=O)(=O)C2)c1` (centres undefined) stands -10.7% (inactive); under `CCCCN1C(=O)C(=O)N(CC(=O)Nc2cccc(C(C)=O)c2)C1=O`, -9.38% (inactive); under `CCCc1ccc(-c2c(C)sc(NC(=O)c3ccnn3C)c2C#N)cc1`, 37% (active).

On to `CC(NS(=O)(=O)c1ccccc1)c1n[nH]c(=S)n1-c1ccccc1` (centres undefined), for which the inhibition was 9.34% (inactive). In the case of `COc1cc(OC)cc(C(=O)NCC(=O)OCC(=O)NC(C)CCc2ccccc2)c1` (centres undefined), the inhibition is -9.76% (inactive). The figure for `Cc1ccccc1C(=O)NC(=S)NC1CC1` is -11.8% (inactive). The figure for `Cc1ccc(C)c(S(=O)(=O)N2CCN(c3ncnc4sccc34)CC2)c1` is 62.3% (active); for `O=C(O)CC1S/C(=N\N=C/c2ccccc2O)N(c2ccc(O)cc2)C1=O` (centres undefined) it is -10.7% (inactive). `CCN(CC)S(=O)(=O)c1ccc(N(C)Cc2ccc(C(F)(F)F)cc2)nc1`: the inhibition is 43.6% (active). Under `CCOC(=O)c1c(CN2CCOCC2)n(-c2ccccc2)c2ccc(O)cc12` stands -10.2% (inactive); under `Cc1cc(C(=O)NC2CC(C)(C)Cc3c2cnn3-c2ccccc2)n[nH]1` (centres undefined), -10.2% (inactive); under `COc1ccc(NS(=O)(=O)c2ccc(C(=O)Nc3c(C)n(C)n(-c4ccccc4)c3=O)cc2)cc1`, -3.65% (inactive). Under `O=C(CN1C(=O)NC(Cc2c[nH]c3ccccc23)C1=O)Nc1ccccc1C(F)(F)F` (centres undefined) stands -8.55% (inactive); under `Cc1ccc(S(=O)(=O)Nc2ccc3ncccc3c2)cc1`, 37.3% (active); under `COc1ccc(Cl)cc1-n1c(C)cc(C(=O)OCC(=O)N2CC(=O)Nc3ccccc32)c1C`, -26.4% (inactive).

As for `CCOC(=O)c1c(C)[nH]c(C(=O)OCC(=O)c2ccc(OC)cc2OC)c1C`, the inhibition was -26.3% (inactive).

On to `O=C1C=C(c2cccc(Cl)c2)C[C@@H](c2ccc(F)cc2)C1`, for which the inhibition was -24% (inactive). The figure for `CC(=O)NCC(=O)NC1CCCc2c1cnn2-c1ccccc1F` (centres undefined) is 10.8% (inactive); for `N#Cc1ccc(C(=O)Nc2nc(-c3cccs3)c(C(=O)C(F)(F)F)s2)cc1` it is 25.4% (active); for `CCOC(=O)Cn1c(-c2cccnc2Cl)nc2ccccc21` it is 6.66% (inactive). Under `COc1ccc(NC2CCCN(C(=O)c3ccncc3)C2)cc1` (centres undefined) stands -8.33% (inactive); under `Cc1nc(CNS(=O)(=O)c2ccc(Oc3ccccc3)cc2)cs1`, 44.4% (active). Take `CC(C)Cc1cc(C(=O)Nc2cc(Br)ccc2O)no1`: the inhibition was 43% (active). The figure for `Cc1ccc(NS(=O)(=O)c2ccc(C(C)(C)C)cc2)cn1` is -3.3% (inactive); for `COc1ccc(-c2csc(NC(=O)COC(=O)Cc3ccc(Cl)cc3Cl)n2)cc1` it is -7.84% (inactive); for `CC(C)CNC(=O)C(=O)Nc1ccc(N(C)C)cc1` it is -6.25% (inactive). The figure for `CC(C)=CCN1CCN(CCCc2ccccc2)CC1CCO` (centres undefined) is -8.88% (inactive).

For the origin of these results see PubChem BioAssay AID463079 (The Scripps Research Institute Molecular Screening Center, 2010).
